Bioassay records deposited in PubChem by several laboratories.
Sampled rows, rich in hits. Any-hit rate of the full collection: about 1.3%.
Mdm2 ligase inh: blocks human Mdm2 ubiquitin ligase activity | cell-based MDM2 ubiquitination luciferase reporter, 2 h; 0 = plate control, 100 = twice control, blank-subtracted | 210,000 compounds, 0.11% hits | Q00987 | signal enhancement, % at 5 µM | AID 1230;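 active = signal enhancement of 30% or more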;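 note: luminescence tracks abundance of the self-degrading MDM2-luciferase fusion protein; higher signal means inhibition of MDM2 E3 ligase activity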
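Timing – 2 h compound exposure at 37 °C · Assay system – mammalian cells stably expressing self-ubiquitinating, self-degrading MDM2 E3–luciferase fusion · Amount – 2000 cells seeded into each well · Measure – % luminescence enhancement versus blank-corrected plate control mean · Measured by – SteadyLite luminescence, 15 min reagent step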
S1P3 antagonist: S1P3 (human) receptor antagonism | inhibition, % at 4.98 µM | AID 485 | 170,000 compounds, 0.27% hits | Q99500 | CHO S1P3 NFAT-BLA reporter, FRET fluorescence, antagonist mode;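 active = inhibition above the plate cutoff, the mean inhibition of test wells on that plate plus 3 SD, cut at about 28% in these data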;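 note: cells challenged with S1P at its EC80 of 0.8 µM; blue over green emission ratio from cleaved BLA substrate after 4 h stimulation; 0% = S1P-stimulated wells and 100% = unstimulated DMSO-only wells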
Dynein transport: dynein cargo transport inhibition | 3617.4 mouse cells, GR-EGFP nuclear translocation imaging; test concentration mostly 20 µM; stimulated with dexamethasone, 1 µM; active compounds read low | z-score, hits read low | 220,000 compounds, 0.47% hits;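 active = plate z-score of nuclear minus cytoplasmic receptor signal below a set negative limit, without overly bright fluorescence or cell loss, cut at about -3.5 in these data, passing the limit was not always enough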;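 note: z-score of nuclear minus cytoplasmic ring GR-EGFP intensity difference per well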
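Buffer or medium: tet-free, stripped-serum medium; reagent: dexamethasone at 1.0 µM final, 30 min; incubation: 48 h induction, 1 h compound, 30 min dex at 37 °C; measured by: formaldehyde fixation, Hoechst nuclear stain, 10x automated fluorescence imaging; read-out: nuclear-to-cytoplasmic GR-EGFP distribution per well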
S1P4 ag: activates the human S1P4 receptor. AID 1509. 220,000 compounds, 0.35% hits. S1P4-expressing cell line, agonist reporter assay. activation, % at 4.98 µM. O95977; in the data active = activation above about 11%;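 note: 0% = DMSO vehicle and 100% = reference agonist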
Target sequence (O95977 whole entry, looked up): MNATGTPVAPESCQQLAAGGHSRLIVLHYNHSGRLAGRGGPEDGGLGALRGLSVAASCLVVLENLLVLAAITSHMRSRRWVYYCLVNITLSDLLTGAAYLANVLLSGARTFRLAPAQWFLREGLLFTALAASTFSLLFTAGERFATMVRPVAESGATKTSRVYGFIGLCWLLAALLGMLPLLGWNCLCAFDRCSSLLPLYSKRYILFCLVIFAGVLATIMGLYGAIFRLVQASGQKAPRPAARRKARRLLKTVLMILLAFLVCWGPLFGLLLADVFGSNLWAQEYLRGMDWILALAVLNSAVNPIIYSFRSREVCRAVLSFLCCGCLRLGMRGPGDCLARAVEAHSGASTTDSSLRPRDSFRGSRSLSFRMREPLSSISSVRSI
S1P4 antag: antagonists of human S1P4 receptor; O95977; S1P4-expressing cells, antagonist mode, reporter read-out; inhibition, % at 4.98 µM; 220,000 compounds, 0.26% hits; in the data active = inhibition above about 29%;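 note: 0% = wells stimulated with agonist and 100% = vehicle wells without agonist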
Hsp70 act: Hsp70 transcriptional activation, primary screen; HeLa Hsp70 promoter luciferase reporter, luminescence; scaled: vehicle 0, proteasome-inhibitor control 100%; AID 1203; 200,000 compounds, 0.04% hits; activation, % at 10 µM;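 active = activation above the mean across all tested compounds plus 3 SD, cutoff set per campaign, cut at about 5.5% in these data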;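 note: 100% = MG132 at 30 µM as the positive control and 0% = DMSO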
S1P4 ag conf: confirmation of human S1P4 receptor agonists. activation, % at 4.98 µM. 740 compounds, 7% hits. shares compounds with S1P4 ag. S1P4 agonist cell-based reporter assay; in the data active = activation above about 12%;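 note: 0% = vehicle and 100% = full reference agonist response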
S1P1 agonist: activates human S1P1, counter-screen for S1P4 agonists. shares compounds with S1P4 ag. S1P1 agonist cell-based assay, activation. activation, % at 4.98 µM. 740 compounds, 4% hits. AID 1563; in the data active = activation above about 21%;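 note: 0% = vehicle wells and 100% = reference agonist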
Target sequence (P21453 whole entry, looked up): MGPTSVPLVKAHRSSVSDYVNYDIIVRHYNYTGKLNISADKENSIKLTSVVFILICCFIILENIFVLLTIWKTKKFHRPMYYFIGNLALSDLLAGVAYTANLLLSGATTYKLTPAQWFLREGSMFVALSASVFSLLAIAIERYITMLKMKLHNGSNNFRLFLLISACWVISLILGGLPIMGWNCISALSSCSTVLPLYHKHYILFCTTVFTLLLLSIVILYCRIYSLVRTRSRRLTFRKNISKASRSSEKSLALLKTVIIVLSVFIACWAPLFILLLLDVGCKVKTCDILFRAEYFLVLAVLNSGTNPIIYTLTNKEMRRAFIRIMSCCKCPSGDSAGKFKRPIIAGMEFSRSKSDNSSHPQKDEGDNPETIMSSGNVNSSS
Active calls of the source: *; . = no result shown.

SMILES | Mdm2 ligase inh | S1P3 antagonist | Dynein transport | S1P4 ag | S1P4 antag | Hsp70 act | S1P4 ag conf | S1P1 agonist
CC(C)n1cc(CN2CCN(CCc3ccccc3)C(CCO)C2)cn1 (stereo not given) | -10.4 | 2.4 | 1.36 | 13.7* | 1.4 | -0.1 | -2.1 | -3.9
O=C(CN1CCOCC1)Nc1scc2c1c(=O)oc1ccccc12 | -1.5 | -3.5 | -0.497 | 23.4* | 5.5 | . | -1.6 | -6.1
Cc1cc2nc(CS(=O)(=O)c3ccccc3)cc(=O)n2[nH]1 | 3.8 | -21.4 | -0.503 | 0.5 | -19.2 | -0.3 | . | .
COc1ccc(/C=N/NC(=O)c2cccc(Br)c2)cc1COc1ccccn1 | -6.3 | 14.5 | 0.213 | -1.4 | 5.9 | . | . | .
CN(Cc1cc(=O)n2ccsc2n1)C1CCCCC1 | -46.4 | 3.9 | 1.27 | 92.9* | 0.1 | -0.1 | -1.6 | 2.7
OC1CCCN(Cc2c3ccccc3cc3ccccc23)C1 (stereo not given) | -10.6 | . | 0.567 | 14.8* | -10.9 | -0.1 | -0.2 | 2.6
Cc1ccc(S(=O)(=O)/N=C2\CN(C)C(=O)N2C)cc1 | -4.7 | -5.3 | -0.64 | 16.5* | -5.5 | 0.4 | -0.7 | 3.0
CCc1ccccc1NC(=O)CN(C)C(=O)Cn1cc(C(F)(F)F)cc(Cl)c1=O | -13.9 | -11.4 | 0.589 | 1.2 | -17.1 | 0.2 | . | .
C/C(CCC12CC3CC(CC(C3)C1)C2)=N\NC(N)=S | -19.5 | . | -0.518 | -2.4 | 15.6 | -0.6 | . | .
Cc1ccccc1-n1c(=O)[nH]c(=O)c2c(N)c(C(=O)c3ccc(Cl)cc3)sc21 | -8.3 | -4.3 | -0.0869 | 83.2* | -2.1 | 0.0 | -1.6 | -6.8
N#Cc1c(-n2cccc2C=O)sc2c1CCCC2 | -9.9 | -11.6 | 1.37 | 18.6* | -12.3 | -0.4 | 14.4* | -4.0
Brc1cc(Cc2nnc(-c3ccccc3)o2)c(Br)s1 | -9.4 | -7.6 | 0.465 | -0.9 | 13.0 | . | . | .
CCCCNC(=O)CCn1c(=O)c2ccccc2n(Cc2ccc(F)cc2)c1=O | 5.6 | 4.6 | -1.01 | 14.7* | -20.1 | -0.4 | -2.5 | 0.6
CC(C)c1ccc(/C=C2\C(=O)N(CCN3CCOCC3)C(=S)N2C)cc1 | -13.8 | 1.4 | -2.3 | 43.4* | 4.1 | 0.5 | -1.5 | -3.8
Cc1ccc(C2=CC(C)(c3ccc(C)cc3)Nc3nc(C(F)(F)F)nn32)cc1 (stereo not given) | 2.5 | -9.8 | 1.13 | 0.1 | 5.1 | 0.1 | . | .
Cn1cc(Br)c(C(=O)NC(=S)Nc2ccc(S(N)(=O)=O)cc2)n1 | -83.2 | -4.8 | 2.79 | -1.6 | -2.0 | 0.1 | . | .
CC(=O)c1ccc(Oc2ccc(C(=O)c3ccc(C)c(C)c3)cc2[N+](=O)[O-])cc1 | -4.2 | -9.2 | 2.99 | 13.6* | 10.8 | -0.5 | -1.6 | -2.9
Nc1nc(SCc2ccc(Cl)cc2Cl)n[nH]1 | -11.6 | 1.1 | -0.00551 | -0.2 | 20.8 | 0.1 | . | .
Cn1c(SCC(=O)c2ccc3c(c2)OCO3)nnc1C1COc2ccccc2O1 (stereo not given) | -13.9 | 12.1 | 0.41 | 11.3* | 5.2 | 0.0 | 61.5* | -0.9
CC(C)=CCN1CCN(Cc2ccc(C#CC(C)(C)O)s2)CC1CCO (stereo not given) | -10.0 | 8.1 | -0.217 | 1.3 | -11.6 | -0.3 | . | .
CN(C)Cc1nnnn1-c1cccc(-n2nnnc2CN(C)C)c1 | -2.2 | -12.6 | 0.212 | 1.0 | -13.4 | . | . | .
CN(Cc1cccc(C(F)(F)F)c1)Cc1nc(-c2cnccn2)no1 | -2.3 | 2.5 | -1.16 | -1.2 | -11.5 | -0.2 | . | .
O=[N+]([O-])c1ccccc1-c1ccc(/C=N/n2cnnc2)o1 | -3.1 | . | 0.00631 | 0.4 | -6.4 | -0.4 | . | .
Oc1ccc2ccccc2c1N=Nc1ccccc1F | -50.6 | -9.9 | -0.626 | 0.8 | 0.9 | . | . | .
O=C(CSc1nc2ncc(Br)cc2[nH]1)Nc1ccc2c(c1)OCO2 | -1.3 | -14.8 | 0.157 | 28.9* | -1.1 | -0.5 | -1.1 | -0.4
SMILES | Mdm2 ligase inh | S1P3 antagonist | Dynein transport | S1P4 ag | S1P4 antag | Hsp70 act | S1P4 ag conf | S1P1 agonist
O=C(CSc1n[nH]c(=O)n1-c1cccnc1)N1CCOCC1 | 6.6 | 13.9 | -1.32 | -0.8 | 0.5 | . | . | .
COc1cccc(-n2nc(C(C)=O)c(C#N)c2-c2ccco2)c1 | -9.4 | -2.4 | 0.487 | 37.8* | 0.4 | -0.4 | -2.2 | -4.6
CCOc1cc(C(F)(F)F)cnc1/C(N)=N/O | -6.3 | -9.9 | -0.69 | 1.4 | -1.2 | . | . | .
CCOc1ccc(/C(O)=C/C(=O)C(=O)Nc2ccc(S(=O)(=O)NC(C)=O)cc2)cc1 | -15.9 | -4.3 | 0.172 | 12.3* | -14.6 | -0.5 | -1.5 | -1.7
CN1CCN(Cc2c(O)ccc3cc(Br)ccc23)CC1 | 5.7 | -10.4 | 0.305 | 32.1* | -2.9 | -0.5 | -2.6 | -4.8
COCCCN1C(=O)c2ccc(C(=O)OCC(=O)NCCc3ccccc3)cc2C1=O | -15.4 | -10.9 | -0.054 | 16.3* | 0.3 | 0.0 | -1.9 | 3.5
COCCCn1c(=N)c(C(=O)NCc2ccc3c(c2)OCO3)cc2c(=O)n3ccccc3nc21 | -25.0 | 13.1 | 0.208 | 1.6 | -5.6 | -0.3 | . | .
O=C(Cn1cnc2cc([N+](=O)[O-])ccc2c1=O)Nc1ccc2c(c1)OCO2 | 2.4 | 4.6 | -0.758 | 24.0* | 10.2 | -0.2 | -2.3 | -5.3
Cn1cccc1/C=C1\CCc2ccccc2C1=O | -7.5 | -1.4 | -1.1 | 38.6* | -12.2 | -0.3 | -2.0 | -6.9
O=S(=O)(c1ccc2ccccc2c1)N1C=CC(C(F)(F)F)=NCC1 | -23.6 | . | 0.841 | 1.9 | -17.0 | -0.6 | . | .
O=C(/C=C/c1ccccc1)c1cc(Br)ccc(=O)c1O | -10.2 | . | -1.31 | -2.9 | 8.0 | -0.1 | . | .
C=CCN1C(=O)/C(=c2\sc3nc(=O)c(Cc4ccccc4)nn3c2=O)c2ccccc21 | 8.9 | -4.1 | -0.853 | 27.3* | -6.7 | . | -1.4 | 0.8
COc1cccc2cc(C(C)=O)c(=O)oc12 | -5.9 | -11.1 | -0.151 | 1.3 | -15.5 | -0.5 | . | .
CN1CCN(c2nc(-c3ccccc3)c3cc(Cl)ccc3n2)CC1 | -23.1 | -17.4 | -1.68 | 9.4 | -17.9 | -0.2 | . | .
Cc1cccc(-n2c(=O)c(C#N)cc3c(=O)n4ccccc4nc32)c1 | -3.7 | . | 0.0828 | 14.1* | -12.2 | -0.4 | 16.6* | 22.2*
Cc1ccc(Oc2nc3c(C)cccn3c(=O)c2/C=C(\C#N)C(N)=O)cc1 | -4.3 | 2.0 | -0.222 | 19.6* | -5.6 | . | -1.4 | -8.0
CS(=O)(=O)n1nc(-c2ccc(Cl)cc2)nc1N | -7.7 | -12.1 | -0.126 | 0.4 | 3.3 | -0.3 | . | .
Cc1onc(C(=O)N2CCOCC2)c1[N+](=O)[O-] | -26.2 | -4.4 | 2.37 | 19.4* | 4.2 | -0.2 | -2.8 | 2.7
